Results on 16 compounds are retold here after PubChem BioAssay.

SMILES strings stand for the structures. The source made the active and inactive calls.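 Rule for the calls, unless noted: active = Her2 level under about 52% in both replicate screens, with viability over 70% of control (limit read from the data); inconclusive = Her2 under the limit in one screen only, or viability under 70%; inactive = Her2 level above the set limit.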

A short description of test [1]: reducers of endogenous Her2 protein level, primary screen, SKBR3 breast tumor cells, AlphaScreen, ATP viability (AID 461).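 For Her2 level: lower value means less Her2 protein in the cells.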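 For viability: percent of carrier control wells set as 100% viability.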 The settings on record: 18-24 h, measured here: SKBR3 viability, ATP luminescence, at 10 µM. For orientation: In Alpha technology, singlet oxygen from a donor bead excites a nearby acceptor bead.
Test [2] has as its target Receptor tyrosine-protein kinase erbB-2 (Homo sapiens) (UniProt P04626). The description is as above. The settings on record: 18-24 h, at 10 µM, stronger effect = lower value.
A short description of test [3]: SK-BR-3 cell growth inhibitors, pilot screen, 24 h, human (AID 572;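 active = viability at or below 10% of carrier control in both of two separate runs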;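 note: compound exposure lasted between 18 and 24 h rather than exactly 24 h; 100% = carrier-treated control wells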). The settings on record: SK-BR-3 viability, CellTiter-Glo luminescence, at 10 µM, stronger effect = lower value. (In ATP-based viability assays light output follows the ATP content of the culture.)
Test [4] is described as follows: HUVEC growth inhibition – cell-based, human, primary screen (AID 575;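 active = viability at or below 30% in both replicate assays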;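 note: 100% = median of untreated cell wells with 0.1% DMSO on each plate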). The settings on record: HUVEC proliferation, CellTiter-Glo luminescence, 72 h; at 10 µM; stronger effect = lower value. The procedure, abridged: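 Timing: 72 h treatment at 37 °C; material: HUVEC primary cells; technique: CellTiter-Glo luminescence measuring cellular ATP; controls: vehicle and MePR control wells; measure: percent of median DMSO-control luminescence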

Test [5] is described as follows: growth inhibitors of H69AR lung tumor, primary screen, human, duplicate replicates (AID 580;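 active = viability at or under a set limit in both replicates, limit being median viability minus 3 SD, cut at about 48% in these data, passing the limit was not always enough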;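 note: 100% = mean luminescence of untreated wells and 0% = no signal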). The settings on record: H69AR lung tumor cells viability, ATP luminescence, 72 h; at 10 µM; stronger effect = lower value.
Test [6] in a line: reversal of MRP1-mediated doxorubicin resistance, pilot screen, H69AR cells, doxorubicin co-treatment (AID 601;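 active = viability loss from added drug above about 55%, and viability with drug at most 40%, in both replicates, limit read from the data, passing the limit was not always enough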). The settings on record: CellTiter-Glo, 72 h, at 10 µM; for differential viability (reversal): stronger effect = higher value.
A short description of test [7]: 384-well plate pilot, post-Golgi transport modulator project, inhibition of yeast transport mutant growth (AID 636; in the data active = inhibition above about 31%). The settings on record: absorbance 615 nm, about 18 h, stronger effect = higher value.
Test [8] is described as follows: growth suppression of yeast trafficking mutant, preliminary HTS, modulators of trafficking downstream of Golgi apparatus project, 1536-format plate, OD 615 nm (AID 637; in the data active = inhibition above about 30%). The note with it: yeast transport mutant growth, absorbance 615 nm, 18 h; stronger effect = higher value.
Setting [9] is: H69AR cells + 2 uM doxorubicin, measured here: viability with 2 uM doxorubicin, stronger effect = lower value.
Where [10] appears, read: H69AR cells, compound alone cytotoxicity.

Chain of Receptor tyrosine-protein kinase erbB-2 (Homo sapiens) (P04626 whole entry, looked up): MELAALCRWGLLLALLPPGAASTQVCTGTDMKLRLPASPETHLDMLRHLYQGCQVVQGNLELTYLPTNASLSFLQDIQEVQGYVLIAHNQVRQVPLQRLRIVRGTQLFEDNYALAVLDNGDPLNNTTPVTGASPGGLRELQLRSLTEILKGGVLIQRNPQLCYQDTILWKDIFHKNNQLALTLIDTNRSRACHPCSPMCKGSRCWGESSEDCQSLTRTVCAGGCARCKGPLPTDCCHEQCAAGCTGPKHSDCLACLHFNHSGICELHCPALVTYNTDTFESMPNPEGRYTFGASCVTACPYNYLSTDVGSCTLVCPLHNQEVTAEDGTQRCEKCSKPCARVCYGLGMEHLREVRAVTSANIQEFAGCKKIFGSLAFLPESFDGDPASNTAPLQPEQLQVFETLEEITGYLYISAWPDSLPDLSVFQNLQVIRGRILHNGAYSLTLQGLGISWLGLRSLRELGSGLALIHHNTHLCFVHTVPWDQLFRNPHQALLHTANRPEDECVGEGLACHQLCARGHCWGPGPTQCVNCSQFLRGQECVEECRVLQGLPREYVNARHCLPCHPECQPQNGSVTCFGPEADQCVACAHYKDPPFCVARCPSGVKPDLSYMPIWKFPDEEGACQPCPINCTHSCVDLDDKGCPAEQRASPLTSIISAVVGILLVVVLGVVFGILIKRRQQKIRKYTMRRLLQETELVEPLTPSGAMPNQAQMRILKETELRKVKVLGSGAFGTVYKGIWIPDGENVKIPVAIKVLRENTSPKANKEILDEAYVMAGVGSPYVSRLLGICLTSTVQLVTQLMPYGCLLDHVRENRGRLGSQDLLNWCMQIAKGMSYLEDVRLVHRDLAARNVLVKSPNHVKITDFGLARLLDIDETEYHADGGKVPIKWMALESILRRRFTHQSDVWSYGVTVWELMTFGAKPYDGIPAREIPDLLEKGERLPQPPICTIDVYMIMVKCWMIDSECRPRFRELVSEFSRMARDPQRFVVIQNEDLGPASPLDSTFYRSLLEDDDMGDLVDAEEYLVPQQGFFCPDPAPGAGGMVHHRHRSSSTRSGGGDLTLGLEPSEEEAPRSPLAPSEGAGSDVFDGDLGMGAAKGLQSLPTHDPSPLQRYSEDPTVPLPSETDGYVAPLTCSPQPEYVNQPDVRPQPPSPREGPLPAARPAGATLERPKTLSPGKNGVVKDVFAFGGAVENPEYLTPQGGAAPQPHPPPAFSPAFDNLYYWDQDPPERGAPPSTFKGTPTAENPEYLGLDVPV

Broadly, the viability is a read-out of living cells in per cent, often relative to untreated cells. For orientation: inhibition means the relative decrease from the control value, in per cent. With `CCOC(=O)c1ccc(NC(=O)COc2ccc(-n3cnnn3)cc2)cc1`, the viability was 124% in test [1]; 124% (inactive) in test [3]; 96.8% (inactive) in test [4]; 89% (inactive) in test [5]; 87.2% in test [6] (setting [9]); 89% in test [6] (setting [10]). For the same compound, the Her2 level in test [2] is 95% (inactive). The differential viability (reversal) in test [6] (H69AR cells + 2 uM doxorubicin) was 1.81% (inactive). Further, the inhibition is -4.13% (inactive) in test [7] and -1.43% (inactive) in test [8].
Consider `O=C(Nc1ccncc1)c1cncc(Br)c1`, for which the viability in test [1] was 78%; in test [3] it was 78% (inactive); in test [4], 114% (inactive); in test [5] it was 100% (inactive); in test [6] (setting [9]), 96.4%; in test [6] (setting [10]) it was 100%. In test [2], the Her2 level was 95.5% (inactive). Further, the differential viability (reversal) in test [6] (H69AR cells + 2 uM doxorubicin) was 4.04% (inactive). Moreover, the inhibition in test [7] was -2.57% (inactive); in test [8], 1.5% (inactive).
`Cc1cc(C)cc(NC(=O)CCNS(=O)(=O)c2ccc3c(c2)oc(=O)n3C)c1`: the viability is 118% in test [1]; 118% (inactive) in test [3]; 95.8% (inactive) in test [4]; 94.9% (inactive) in test [5]; 97% in test [6] (setting [9]); 94.9% in test [6] (setting [10]). Moreover, in test [2], the Her2 level was 112% (inactive). Further, in test [6] (H69AR cells + 2 uM doxorubicin), the differential viability (reversal) is -2.07% (inactive). For the same compound, the inhibition in test [7] is -6.16% (inactive); in test [8], 1.75% (inactive).
`COc1cc2c(cc1OC)C(c1cccnc1)CC(=O)N2` (stereo not given): the viability is 106% in test [1]; 106% (inactive) in test [3]; 82.2% (inactive) in test [4]; 97.4% (inactive) in test [5]; 88.7% in test [6] (setting [9]); 97.4% in test [6] (setting [10]). Besides, the Her2 level in test [2] was 95% (inactive). The differential viability (reversal) in test [6] (H69AR cells + 2 uM doxorubicin) was 8.69% (inactive). In addition, the figures for the inhibition in test [7] and in test [8] were -1.73% (inactive) and -0.98% (inactive), respectively.
In the case of `COc1ccc(S(=O)(=O)N2CCSC2c2ccccc2)cc1` (stereo not given), the viability is 82% in test [1]; 82% (inactive) in test [3]; 79.9% (inactive) in test [4]; 76.9% (inactive) in test [5]; 90.7% in test [6] (setting [9]); 76.9% in test [6] (setting [10]). Also, in test [2], the Her2 level was 90.5% (inactive). Besides, in test [6] (H69AR cells + 2 uM doxorubicin), the differential viability (reversal) is -13.8% (inactive). Besides, the inhibition in test [7] was -2.7% (inactive); in test [8], -2.95% (inactive).
In the case of `C=CCOc1nc(N2CCCC2)nc(N2CCCC2)n1`, the viability is 89% in test [1]; 89% (inactive) in test [3]; 83.1% (inactive) in test [4]; 92.7% (inactive) in test [5]; 81.1% in test [6] (setting [9]); 92.7% in test [6] (setting [10]). Moreover, the Her2 level in test [2] is 91% (inactive). Further, the differential viability (reversal) in test [6] (H69AR cells + 2 uM doxorubicin) is 11.6% (inactive). Moreover, the inhibition in test [7] was -3.55% (inactive); in test [8] it was -2% (inactive).
As to `CSc1ccc(-c2nc(CSCC(=O)N3CCOCC3)c(C)o2)cc1`, the viability in test [1] was 102%; in test [3], 102% (inactive); in test [4], 85.2% (inactive); in test [5], 103% (inactive); in test [6] (setting [9]) it was 97.1%; in test [6] (setting [10]), 103%. Also, the Her2 level in test [2] is 91% (inactive). The differential viability (reversal) in test [6] (H69AR cells + 2 uM doxorubicin) is 6.36% (inactive). Moreover, the figures for the inhibition in test [7] and in test [8] were -0.67% (inactive) and -2.26% (inactive), respectively.
For `CN(C)c1ccc(/C=C/c2ccncc2)cc1`, the viability was 96% in test [1]; 96% (inactive) in test [3]; 89.9% (inactive) in test [4]; 90.5% (inactive) in test [5]; 90.1% in test [6] (setting [9]); 90.5% in test [6] (setting [10]). Besides, in test [2], the Her2 level was 152% (inactive). Further, in test [6] (H69AR cells + 2 uM doxorubicin), the differential viability (reversal) is 0.41% (inactive). Moreover, the results for the inhibition in test [7] and in test [8] were 3.03% (inactive) and 4% (inactive), respectively.
As for `Cc1nn(C)c(C)c1CNC(=O)c1cc2n(n1)C(C(F)(F)F)CC(c1cccs1)N2` (stereo not given), the viability is 89.5% in test [1]; 89.5% (inactive) in test [3]; 107% (inactive) in test [4]; 112% (inactive) in test [5]; 93.9% in test [6] (setting [9]); 112% in test [6] (setting [10]). The Her2 level in test [2] is 83% (inactive). Also, the differential viability (reversal) in test [6] (H69AR cells + 2 uM doxorubicin) is 18.2% (inactive). Further, the values for the inhibition in test [7] and in test [8] were 0.41% (inactive) and 0.32% (inactive), respectively.
In the case of `COC(=O)c1cc(Br)c(=O)n(CCN2CCOCC2)c1`, the viability in test [1] is 102%; in test [3], 102% (inactive); in test [4], 81.5% (inactive); in test [5] it was 96.2% (inactive); in test [6] (setting [9]) it was 82.8%; in test [6] (setting [10]), 96.2%. In addition, the Her2 level in test [2] is 87% (inactive). The differential viability (reversal) in test [6] (H69AR cells + 2 uM doxorubicin) was 13.5% (inactive). The inhibition in test [7] was -4.27% (inactive); in test [8], -0.49% (inactive).
For `Cc1cc(C(=O)N2CCN(C/C=C/c3ccccc3)CC2)no1`, the viability in test [1] was 92.5%; in test [3], 92.5% (inactive); in test [4], 93.8% (inactive); in test [5] it was 93.2% (inactive); in test [6] (setting [9]), 92.5%; in test [6] (setting [10]) it was 93.2%. Also, the Her2 level in test [2] is 97.5% (inactive). The differential viability (reversal) in test [6] (H69AR cells + 2 uM doxorubicin) is 0.745% (inactive). Also, the figures for the inhibition in test [7] and in test [8] were -4.05% (inactive) and 2.62% (inactive), respectively.
For the compound `Cc1ccc(S(=O)(=O)NCCNC(=O)c2ccccc2)cc1`, the viability in test [1] is 99%; in test [3] it was 99% (inactive); in test [4] it was 105% (inactive); in test [5] it was 99.2% (inactive); in test [6] (setting [9]), 79.5%; in test [6] (setting [10]), 99.2%. Moreover, the Her2 level in test [2] is 82% (inactive). Besides, the differential viability (reversal) in test [6] (H69AR cells + 2 uM doxorubicin) is 19.7% (inactive). Also, the inhibition in test [7] was -8.92% (inactive); in test [8], -0.83% (inactive).
On to `Cc1nc2sc(C(c3cccc(F)c3)N3CCCCC3)c(O)n2n1` (stereo not given), for which the viability is 109% in test [1]; 109% (inactive) in test [3]; 95.1% (inactive) in test [4]; 99.5% (inactive) in test [5]; 88.6% in test [6] (setting [9]); 99.5% in test [6] (setting [10]). For the same compound, in test [2], the Her2 level is 80% (inactive). In addition, the differential viability (reversal) in test [6] (H69AR cells + 2 uM doxorubicin) was 10.9% (inactive). For the same compound, the figures for the inhibition in test [7] and in test [8] were -4.79% (inactive) and -4.92% (inactive), respectively.
Take `COc1ccccc1N1CCN(C(=O)C2CCCO2)CC1` (stereo not given): the viability is 98.5% in test [1]; 98.5% (inactive) in test [3]; 90% (inactive) in test [4]; 97.5% (inactive) in test [5]; 97.8% in test [6] (setting [9]); 97.5% in test [6] (setting [10]). In test [2], the Her2 level is 92.5% (inactive). The differential viability (reversal) in test [6] (H69AR cells + 2 uM doxorubicin) was -0.265% (inactive). In addition, the inhibition in test [7] is -1.69% (inactive); in test [8], 1.8% (inactive).
For the compound `CCn1c2ccccc2c2cc(NC(=O)CSc3nnc(C4CC4)n3Cc3ccco3)ccc21`, the viability in test [1] was 104%; in test [3], 104% (inactive); in test [4] it was 75.5% (inactive); in test [5], 79% (inactive); in test [6] (setting [9]), 95.2%; in test [6] (setting [10]), 79%. Also, the Her2 level in test [2] is 88% (inactive). The differential viability (reversal) in test [6] (H69AR cells + 2 uM doxorubicin) is -16.2% (inactive). Further, the inhibition is -6.45% (inactive) in test [7] and -3.17% (inactive) in test [8].
Consider `COc1ccc(CC(=O)N2CCOCC2)cc1OC`, for which the viability in test [1] was 97.5%; in test [3] it was 97.5% (inactive); in test [4] it was 102% (inactive); in test [5], 91.9% (inactive); in test [6] (setting [9]) it was 94.2%; in test [6] (setting [10]), 91.9%. Besides, in test [2], the Her2 level is 99% (inactive). Moreover, in test [6] (H69AR cells + 2 uM doxorubicin), the differential viability (reversal) is -2.21% (inactive). In addition, the inhibition was 0.13% (inactive) in test [7] and 3.28% (inactive) in test [8].
